ChEMBL document CHEMBL2203056, “Antimutagenic thio compounds from Sisymbrium officinale” (J Nat Prod, 2012)

Columns and labels:
[1] = Cytotoxicity against Escherichia coli WP2 (trpE65 deltauvrApKM101) assessed as cell viability up to 10 to 300 ug/mL after 72 hrs in presence of 25 ug/plate 2-aminofluorene and metabolic activation system S9; format: ADME, organism-based; conditions: read-out: Activity
[2] = Cytotoxicity against Escherichia coli WP2 (trpE65 deltauvrA) assessed as cell viability up to 10 to 300 ug/mL after 72 hrs in presence of 25 ug/plate 2-aminofluorene and metabolic activation system S9; format: ADME, organism-based; conditions: read-out: Activity
[3] = Cytotoxicity against Escherichia coli WP2 (trpE65) assessed as cell viability up to 10 to 300 ug/mL after 72 hrs in presence of 25 ug/plate 2-aminofluorene and metabolic activation system S9; format: ADME, organism-based; conditions: read-out: Activity
Method in brief: (§1)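 Viability check on the antimutagenicity mixtures. Culture, mutagen (MMS 1700 μg/plate; 2AA or 2AF 25 μg/plate with S9 mix), test substance and S9 mix or 0.1 M phosphate buffer were shaken 30 min at 37 °C. Mixtures were diluted to 2 × 10^3 cells/mL, plated in top agar on nutrient agar and incubated 72 h at 37 °C. Colonies counted and compared with the solvent-only negative control.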

[4] = Cytotoxicity against Escherichia coli WP2 (trpE65 deltauvrApKM101) assessed as cell viability up to 10 to 300 ug/mL after 72 hrs in presence of 25 ug/plate 2-aminoanthracene and metabolic activation system S9; format: ADME, organism-based; conditions: read-out: Activity; method in brief: as §1
[5] = Cytotoxicity against Escherichia coli WP2 (trpE65 deltauvrA) assessed as cell viability up to 10 to 300 ug/mL after 72 hrs in presence of 25 ug/plate 2-aminoanthracene and metabolic activation system S9; format: ADME, organism-based; conditions: read-out: Activity; method in brief: as §1
[6] = Cytotoxicity against Escherichia coli WP2 (trpE65) assessed as cell viability up to 10 to 300 ug/mL after 72 hrs in presence of 25 ug/plate 2-aminoanthracene and metabolic activation system S9; format: ADME, organism-based; conditions: read-out: Activity
[7] = test system: Escherichia coli; test: Antimutagenic activity in Escherichia coli WP2 (trpE65) assessed as maximal inhibition of 2-aminofluorene-induced mutagenic effect at 10 to 300 ug/plate after 72 hrs in presence of metabolic activation system S9 by Ames test; format: functional
Method in brief: (§2)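 Preincubation Ames test with E. coli WP2 strains, from 16 h overnight cultures at 37 °C (about 2 × 10^9 bacteria/mL). Culture, mutagen, test substance (DMSO, 2% v/v vehicle) and either S9 mix (phenobarbital/β-naphthoflavone-induced rat liver) or 0.1 M phosphate buffer were shaken 30 min at 37 °C. Mutagens were MMS 1700 μg/plate without S9, and 2AA or 2AF 25 μg/plate with S9. Then top agar with 0.5 mM tryptophan on minimal agar, 72 h at 37 °C; tryptophan-independent revertants scored. Inhibition = 100 − (T/M × 100). Triplicates, at least two experiments.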

[8] = test system: Escherichia coli; test: Antimutagenic activity in Escherichia coli WP2 (trpE65 deltauvrApKM101) assessed as maximal inhibition of 2-aminoanthracene-induced mutagenic effect at 10 to 300 ug/plate after 72 hrs in presence of metabolic activation system S9 by Ames test; format: functional; method in brief: as §2
[9] = test system: Escherichia coli; test: Antimutagenic activity in Escherichia coli WP2 (trpE65 deltauvrA) assessed as maximal inhibition of 2-aminoanthracene-induced mutagenic effect at 10 to 300 ug/plate after 72 hrs in presence of metabolic activation system S9 by Ames test; format: functional; method in brief: as §2
[10] = Cytotoxicity against Escherichia coli WP2 (trpE65 deltauvrApKM101) assessed as cell viability up to 10 to 300 ug/mL after 72 hrs in presence of 1700 ug/plate methyl methane sulfonate; format: organism-based; conditions: Escherichia coli WP2 (trpE65 deltauvrApKM101) cells, read-out: Activity; method in brief: as §1
[11] = Cytotoxicity against Escherichia coli WP2 (trpE65 deltauvrA) assessed as cell viability up to 10 to 300 ug/mL after 72 hrs in presence of 1700 ug/plate methyl methane sulfonate; format: organism-based; conditions: Escherichia coli WP2 (trpE65 deltauvrA) cells, read-out: Activity; method in brief: as §1
[12] = Cytotoxicity against Escherichia coli WP2 (trpE65) assessed as cell viability up to 10 to 300 ug/mL after 72 hrs in presence of 1700 ug/plate methyl methane sulfonate; format: organism-based; conditions: Escherichia coli WP2 (trpE65) cells, read-out: Activity; method in brief: as §1
[13] = test system: Escherichia coli; test: Antimutagenic activity in Escherichia coli WP2 (trpE65 deltauvrApKM101) assessed as maximal inhibition of methyl methane sulfonate-induced mutagenic effect at 10 to 300 ug/plate after 72 hrs in absence of metabolic activation system S9 by Ames test; format: functional; method in brief: as §2
[14] = test system: Escherichia coli; test: Antimutagenic activity in Escherichia coli WP2 (trpE65 deltauvrA) assessed as maximal inhibition of methyl methane sulfonate-induced mutagenic effect at 10 to 300 ug/plate after 72 hrs in absence of metabolic activation system S9 by Ames test; format: functional; method in brief: as §2
[15] = test system: Escherichia coli; test: Antimutagenic activity in Escherichia coli WP2 (trpE65) assessed as maximal inhibition of methyl methane sulfonate-induced mutagenic effect at 10 to 300 ug/plate after 72 hrs in absence of metabolic activation system S9 by Ames test; format: functional; method in brief: as §2
[16] = Solubility of the compound up to 110 ug/mL; format: physicochemical
Method in brief: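 Compounds dissolved in DMSO by sonication, stock up to 12 mg/mL. Insolubility in the final assay mixture judged as a precipitate visible to the unaided eye.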

SMILES | viability at 72 h [1] | viability at 72 h [2] | viability at 72 h [3] | viability at 72 h [4] | viability at 72 h [5] | viability at 72 h [6] | inhibition (INH) [7] | inhibition (INH) [8] | inhibition (INH) [9] | viability at 72 h [10] | viability at 72 h [11] | viability at 72 h [12] | inhibition (INH) [13] | inhibition (INH) [14] | inhibition (INH) [15] | solubility [16]
CC(C)/C(=N/OS(=O)(=O)O)S[C@@H]1O[C@H](CO)[C@@H](O)[C@H](O)[C@H]1O [GLUCOPUTRANJIVIN] | 93% | 77% | 77% | 93% | 77% | 77% | 61.6% | 21.5% | 80.1% | 80% | 82% | 80% | 38.5% | 44.6% | 32.8% | soluble
CC(C)N=C=S [ISOPROPYL ISOTHIOCYANATE] | 93% | 77% | 77% | 93% | 77% | 77% | 57.9% | 18.6% | 81.9% | 80% | 82% | 80% | 32.9% | 45.7% | 9.7% | soluble
